According to ChEMBL document CHEMBL5058577, “EUbOPEN Chemogenomics Library 2 (Multiplex)” (2022):
Non-standard residues stand in square brackets, D forms with d. Residues, ends and D or L forms follow the SMILES beside them.

System: HEK-293T
Assay: Multiplex assay against HEK293T
Format: toxicity, cell-based
Conditions: human
Method in brief: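 Phenotypes for tubulin, mitochondrial mass and membrane permeability are expressed as per cents of healthy-nucleus cells. Cells were stained live at seeding with Hoechst33342, BioTracker Green Microtubule Cytoskeleton Dye, MitoTracker Red and Annexin V Alexa Fluor 680, then imaged after compound addition on a CQ1 microscope at 37°C and 5% CO2. Machine-learning gating in CellPathfinder separated Hoechst high-intensity objects from normal cells, divided normal cells by nuclear state (healthy, pyknosed, fragmented) and divided pyknosed cells into mitotic or apoptotic.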

[1] = 12 h, 1 µM, compound concentration 1 uM, replicate 1
[2] = 12 h, 1 µM, compound concentration 1 uM, replicate 2
[3] = 12 h, 10 µM, compound concentration 10 uM, replicate 1
[4] = 12 h, 10 µM, compound concentration 10 uM, replicate 2
[5] = 24 h, 1 µM, compound concentration 1 uM, replicate 1
[6] = 24 h, 1 µM, compound concentration 1 uM, replicate 2
[7] = 24 h, 10 µM, compound concentration 10 uM, replicate 1
[8] = 24 h, 10 µM, compound concentration 10 uM, replicate 2
[9] = 48 h, 1 µM, compound concentration 1 uM, replicate 1
[10] = 48 h, 1 µM, compound concentration 1 uM, replicate 2
[11] = 48 h, 10 µM, compound concentration 10 uM, replicate 1
[12] = 48 h, 10 µM, compound concentration 10 uM, replicate 2

Structure (SMILES): CC(C)C[C@@H]1NC(=O)[C@@H](C(C)C)NC(=O)[C@@H]2CCCN2C(=O)[C@@H](CC(=O)O)NC(=O)[C@@H](Cc2c[nH]c3ccccc23)NC1=O [BQ-123] (cyclo(L[dW][dD]P[dV]))
- Population Apoptotic (%) [1]: 46%
- Population Fragmented Nuclei (%) [1]: 7%
- Population Healthy Nuclei (%) [1]: 80%
- Population Hoechst High Intensity Objects (%) [1]: 4%
- Population Membrane Permeable-Phenotype (%) [1]: 0%
- Population Mitochondria Different-Phenotype (%) [1]: 39%
- Population Mitotic Cells (%) [1]: 53%
- Population Normal (%) [1]: 95%
- Population Pyknosed Nuclei (%) [1]: 11%
- Population Tubulin-Different-Phenotype (%) [1]: 32%
- Total Cell Count [1]: 376
- Population Fragmented Nuclei (%) [2]: 5%
- Population Healthy Nuclei (%) [2]: 82%
- Population Hoechst High Intensity Objects (%) [2]: 7%
- Population Mitochondria Different-Phenotype (%) [2]: 59%
- Population Normal (%) [2]: 92%
- Population Tubulin-Different-Phenotype (%) [2]: 19%
- Total Cell Count [2]: 392
- Population Apoptotic (%) [3]: 30%
- Population Fragmented Nuclei (%) [3]: 7%
- Population Healthy Nuclei (%) [3]: 78%
- Population Hoechst High Intensity Objects (%) [3]: 7%
- Population Membrane Permeable-Phenotype (%) [3]: 0%
- Population Mitochondria Different-Phenotype (%) [3]: 48%
- Population Mitotic Cells (%) [3]: 69%
- Population Normal (%) [3]: 92%
- Population Pyknosed Nuclei (%) [3]: 14%
- Population Tubulin-Different-Phenotype (%) [3]: 31%
- Total Cell Count [3]: 387
- Population Apoptotic (%) [4]: 71%
- Population Fragmented Nuclei (%) [4]: 5%
- Population Hoechst High Intensity Objects (%) [4]: 11%
- Population Mitochondria Different-Phenotype (%) [4]: 65%
- Population Mitotic Cells (%) [4]: 28%
- Population Normal (%) [4]: 88%
- Population Pyknosed Nuclei (%) [4]: 16%
- Population Tubulin-Different-Phenotype (%) [4]: 22%
- Total Cell Count [4]: 265
- Population Apoptotic (%) [5]: 26%
- Population Fragmented Nuclei (%) [5]: 10%
- Population Healthy Nuclei (%) [5]: 79%
- Population Hoechst High Intensity Objects (%) [5]: 3%
- Population Membrane Permeable-Phenotype (%) [5]: 0%
- Population Mitochondria Different-Phenotype (%) [5]: 27%
- Population Mitotic Cells (%) [5]: 73%
- Population Normal (%) [5]: 96%
- Population Pyknosed Nuclei (%) [5]: 9%
- Population Tubulin-Different-Phenotype (%) [5]: 21%
- Total Cell Count [5]: 497
- Population Apoptotic (%) [6]: 40%
- Population Fragmented Nuclei (%) [6]: 7%
- Population Healthy Nuclei (%) [6]: 82%
- Population Hoechst High Intensity Objects (%) [6]: 5%
- Population Mitochondria Different-Phenotype (%) [6]: 35%
- Population Mitotic Cells (%) [6]: 59%
- Population Normal (%) [6]: 94%
- Population Tubulin-Different-Phenotype (%) [6]: 14%
- Total Cell Count [6]: 538
- Population Apoptotic (%) [7]: 25%
- Population Fragmented Nuclei (%) [7]: 11%
- Population Healthy Nuclei (%) [7]: 77%
- Population Hoechst High Intensity Objects (%) [7]: 6%
- Population Membrane Permeable-Phenotype (%) [7]: 0%
- Population Mitochondria Different-Phenotype (%) [7]: 31%
- Population Mitotic Cells (%) [7]: 75%
- Population Normal (%) [7]: 93%
- Population Pyknosed Nuclei (%) [7]: 11%
- Population Tubulin-Different-Phenotype (%) [7]: 24%
- Total Cell Count [7]: 511
- Population Apoptotic (%) [8]: 57%
- Population Fragmented Nuclei (%) [8]: 8%
- Population Healthy Nuclei (%) [8]: 78%
- Population Hoechst High Intensity Objects (%) [8]: 7%
- Population Mitochondria Different-Phenotype (%) [8]: 50%
- Population Mitotic Cells (%) [8]: 42%
- Population Normal (%) [8]: 92%
- Population Pyknosed Nuclei (%) [8]: 12%
- Population Tubulin-Different-Phenotype (%) [8]: 18%
- Total Cell Count [8]: 302
- Population Apoptotic (%) [9]: 21%
- Population Fragmented Nuclei (%) [9]: 11%
- Population Healthy Nuclei (%) [9]: 79%
- Population Hoechst High Intensity Objects (%) [9]: 3%
- Population Membrane Permeable-Phenotype (%) [9]: 0%
- Population Mitochondria Different-Phenotype (%) [9]: 22%
- Population Mitotic Cells (%) [9]: 78%
- Population Normal (%) [9]: 96%
- Population Pyknosed Nuclei (%) [9]: 9%
- Population Tubulin-Different-Phenotype (%) [9]: 15%
- Total Cell Count [9]: 719
- Population Apoptotic (%) [10]: 24%
- Population Healthy Nuclei (%) [10]: 81%
- Population Hoechst High Intensity Objects (%) [10]: 5%
- Population Membrane Permeable-Phenotype (%) [10]: 1%
- Population Mitochondria Different-Phenotype (%) [10]: 18%
- Population Mitotic Cells (%) [10]: 75%
- Population Normal (%) [10]: 94%
- Population Pyknosed Nuclei (%) [10]: 7%
- Population Tubulin-Different-Phenotype (%) [10]: 10%
- Total Cell Count [10]: 777
- Population Apoptotic (%) [11]: 25%
- Population Fragmented Nuclei (%) [11]: 16%
- Population Healthy Nuclei (%) [11]: 77%
- Population Hoechst High Intensity Objects (%) [11]: 3%
- Population Membrane Permeable-Phenotype (%) [11]: 1%
- Population Mitochondria Different-Phenotype (%) [11]: 21%
- Population Mitotic Cells (%) [11]: 75%
- Population Normal (%) [11]: 96%
- Population Pyknosed Nuclei (%) [11]: 6%
- Population Tubulin-Different-Phenotype (%) [11]: 15%
- Total Cell Count [11]: 756
- Population Apoptotic (%) [12]: 40%
- Population Fragmented Nuclei (%) [12]: 11%
- Population Healthy Nuclei (%) [12]: 80%
- Population Membrane Permeable-Phenotype (%) [12]: 0%
- Population Mitochondria Different-Phenotype (%) [12]: 29%
- Population Mitotic Cells (%) [12]: 59%
- Population Pyknosed Nuclei (%) [12]: 8%
- Population Tubulin-Different-Phenotype (%) [12]: 16%
- Total Cell Count [12]: 477
